Experimental data reported in ChEMBL document CHEMBL1142375, “Fluorescent 7-diethylaminocoumarin pyrrolobenzodiazepine conjugates: synthesis, DNA interaction, cytotoxicity and differential cellular localization” (Bioorg Med Chem Lett, 2008).
Calls of active or inactive are those of the source. The calls are words filed in the database; no cut-off is given here.

Experiments:
DNA [1] = test: Binding affinity to calf thymus DNA assessed as thermal denaturation temperature at 20 uM after 72 hrs; assay type: nucleic-acid assay; conditions: Bos taurus
DNA [2] = test: Binding affinity to calf thymus DNA assessed as thermal denaturation temperature at 20 uM after 18 hrs; assay type: nucleic-acid assay; conditions: Bos taurus
OVCAR-5 [3] = test: Cytotoxicity against human OVCAR5 cells after 96 hrs by Alamar blue method; assay type: functional, cell-based; conditions: OVCAR-5, 96 h
Outline: (§1)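 Cells were exposed to compound continuously for 96 h, and viability was read by Alamar blue. The IC50 is the mean with standard deviation of three independent experiments.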

DNA [4] = test: Binding affinity to calf thymus DNA assessed as thermal denaturation temperature at 20 uM after 4 hrs; assay type: nucleic-acid assay; conditions: Bos taurus
LOX IMVI [5] = test: Cytotoxicity against human LOXIMVI cells after 96 hrs by Alamar blue method; assay type: functional, cell-based; outline: as §1
OVCAR-5 [6] = test: Cytotoxicity against human OVCAR5 cells at 1 uM after 96 hrs by Alamar blue method; assay type: functional, cell-based
LOX IMVI [7] = test: Cytotoxicity against human LOXIMVI cells at 1 uM after 96 hrs by Alamar blue method; assay type: functional, cell-based
LOX IMVI [8] = test: Cytotoxicity against human LOXIMVI cells after 24 hrs by Alamar blue method; assay type: functional, cell-based

ΔTm (DNA [1]) [°C]	ΔTm (DNA [2]) [°C]	ΔTm (DNA [4]) [°C]	Compound	IC50 (OVCAR-5 [3]) [µM]	IC50 (LOX IMVI [5]) [µM]	Activity (OVCAR-5 [6])	Activity (LOX IMVI [7])	IC50 (LOX IMVI [8]) [µM]
2.9	2	1.4	CCN(CC)c1ccc2cc(C(=O)NCCCCCCCCOc3cc4c(cc3OC)C(=O)N3CCC[C@H]3C=N4)c(=O)oc2c1	7.8	4.5			
			COc1cc2c(cc1C)N=C[C@@H]1CCCN1C2=O			inactive	inactive	
1	0.9	0.7	CCN(CC)c1ccc2cc(C(=O)NCCCCNC(=O)CCOc3cc4c(cc3OC)C(=O)N3CCC[C@H]3C=N4)c(=O)oc2c1	> 10	> 10			
0.2	0.2	0.2	CCOC(=O)c1cc2ccc(N(CC)CC)cc2oc1=O	> 10	> 10			
3.9	3.6	3.4	CCN(CC)c1ccc2cc(C(=O)NCCCOc3cc4c(cc3OC)C(=O)N3CCC[C@H]3C=N4)c(=O)oc2c1	3.2	1.4			1.5

Compound	ΔTm (DNA [1]) [°C]	ΔTm (DNA [2]) [°C]	ΔTm (DNA [4]) [°C]	IC50 (OVCAR-5 [3]) [µM]	IC50 (LOX IMVI [5]) [µM]	Activity (OVCAR-5 [6])	Activity (LOX IMVI [7])	IC50 (LOX IMVI [8]) [µM]
COc1cc2c(cc1O)N=C[C@@H]1CCCN1C2=O	0.8	0.7	0.5					
